Results on six compounds are retold here after ChEMBL document CHEMBL1154781, “Synthesis and antimicrobial activity of some new N-acyl substituted phenothiazines” (2009).

Structures are written as SMILES. ≈ marks a conversion by molar mass, not a printed value. Calls of active or inactive are those of the source. The rule behind the calls is not given here.

Broadly, the MIC is the lowest concentration found to suppress growth. Lower therefore signals greater potency.

For experiment [1], the system named is Pseudomonas aeruginosa. The experiment can be described thus: Antibacterial activity against Pseudomonas aeruginosa ATCC 27853 after 24 hrs by disc diffusion method. It counts as functional. The following applies: ATCC 27853, 24 h. The gist of the method: (§1)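 Bacterial strains tested on discs at each concentration, placed in triplicate in nutrient agar seeded with fresh bacteria; incubated 37 °C for 24 h. Ciprofloxacin served as reference, with solvent and growth controls. Zones of inhibition and MICs were recorded.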

Experiment [2] relates to Bacillus subtilis. Kind of experiment: Antibacterial activity against Bacillus subtilis ATCC 11774 at 15 ug/ml after 24 hrs by disc diffusion method. It counts as functional. The conditions noted are these: ATCC 11774, 24 h, read-out: IZ. The gist of the method: as §1
For experiment [3], the system named is Aspergillus niger. Kind of experiment: Antifungal activity against Aspergillus niger NCIM 617 after 2 to 3 days by serial plate dilution method. It counts as functional. A digest of the protocol:
(§2)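 For the fungal lawn, a loopful of each strain was suspended in 3 ml normal saline and spread on agar plates. Excess suspension was decanted and the plates were dried 1 h at 37 °C. Wells were punched and labeled. Plates, including a triplicate control, were held at 37 °C for 2–3 days. Zones of inhibition and MIC were recorded against fluconazole as standard.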

The subject of experiment [4] is Pseudomonas aeruginosa. Kind of experiment: Antibacterial activity against Pseudomonas aeruginosa ATCC 27853 at 10 ug/ml after 24 hrs by disc diffusion method. It is filed as functional. The conditions noted are these: ATCC 27853, 24 h, read-out: IZ. A digest of the protocol: as §1
A general note: A growth-free zone around the sample is the usual read-out of agar diffusion tests.

Experiment [5] concerns Escherichia coli. The experiment can be described thus: Antibacterial activity against Escherichia coli ATCC 25922 at 10 ug/ml after 24 hrs by disc diffusion method. It is filed as functional. The conditions noted are these: ATCC 25922, 24 h, read-out: IZ. A digest of the protocol:
as §1

Experiment [6] concerns Aspergillus fumigatus. The experiment can be described thus: Antifungal activity against Aspergillus fumigatus NCIM 902 after 2 to 3 days by serial plate dilution method. It counts as functional. The gist of the method:
as §2

Experiment [7] has as its system Escherichia coli. The experiment can be described thus: Antibacterial activity against Escherichia coli ATCC 25922 after 24 hrs by disc diffusion method. It counts as functional. The following applies: ATCC 25922, 24 h. A digest of the protocol: as §1
The subject of experiment [8] is Candida albicans. The experiment can be described thus: Antifungal activity against Candida albicans NCIM 300 after 2 to 3 days by serial plate dilution method. It counts as functional. A digest of the protocol:
as §2

For experiment [9], the system named is Bacillus subtilis. Kind of experiment: Antibacterial activity against Bacillus subtilis ATCC 11774 after 24 hrs by disc diffusion method. It counts as functional. The following applies: ATCC 11774, 24 h. The gist of the method: as §1
In experiment [10] the test system is Aspergillus fumigatus. Kind of experiment: Antifungal activity against Aspergillus fumigatus NCIM 902 at 10 ug/ml after 2 to 3 days by serial plate dilution method. It counts as functional. The following applies: read-out: IZ. The gist of the method:
as §2

The test system of experiment [11] is Aspergillus flavus. Kind of experiment: Antifungal activity against Aspergillus flavus NCIM 524 after 2 to 3 days by serial plate dilution method. It is filed as functional. A digest of the protocol:
as §2

In experiment [12] the test system is Staphylococcus aureus. The experiment can be described thus: Antibacterial activity against Staphylococcus aureus ATCC 25923 at 10 ug/ml after 24 hrs by disc diffusion method. It is filed as functional. The following applies: ATCC 25923, 24 h, read-out: IZ. A digest of the protocol:
as §1

In experiment [13] the test system is Staphylococcus aureus. Kind of experiment: Antibacterial activity against Staphylococcus aureus ATCC 25923 at after 24 hrs by disc diffusion method. It is filed as functional. The following applies: ATCC 25923, 24 h. The gist of the method: as §1
Experiment [14] has as its system Candida albicans. The experiment can be described thus: Antifungal activity against Candida albicans NCIM 300 at 10 ug/ml after 2 to 3 days by serial plate dilution method. It counts as functional. The conditions noted are these: read-out: IZ. A digest of the protocol: as §2
The test system of experiment [15] is Aspergillus flavus. The experiment can be described thus: Antifungal activity against Aspergillus flavus NCIM 524 at 10 ug/ml after 2 to 3 days by serial plate dilution method. It counts as functional. The conditions noted are these: read-out: IZ. The gist of the method: as §2
In experiment [16] the test system is Aspergillus niger. Kind of experiment: Antifungal activity against Aspergillus niger NCIM 617 at 10 ug/ml after 2 to 3 days by serial plate dilution method. It is filed as functional. The following applies: read-out: IZ. A digest of the protocol: as §2
The test system of experiment [17] is Pseudomonas aeruginosa. The experiment can be described thus: Antibacterial activity against Pseudomonas aeruginosa ATCC 27853 at >50 ug/ml after 24 hrs by disc diffusion method. It is filed as functional, organism-based. A digest of the protocol: as §1
The test system of experiment [18] is Bacillus subtilis. The experiment can be described thus: Antibacterial activity against Bacillus subtilis ATCC 11774 at >50 ug/ml after 24 hrs by disc diffusion method. It counts as functional, organism-based. A digest of the protocol:
as §1

The test system of experiment [19] is Staphylococcus aureus. The experiment can be described thus: Antibacterial activity against Staphylococcus aureus ATCC 25923 at >50 ug/ml after 24 hrs by disc diffusion method. It counts as functional, organism-based. The gist of the method: as §1

Take `O=C1CCC(=O)N1CC(=O)N1c2ccccc2Sc2ccc(C(F)(F)F)cc21`: the MIC came to 15 µg/mL (≈ 36.9 µM) in experiment [1]; 20 µg/mL (≈ 49.2 µM) in experiment [3]; 15 µg/mL (≈ 36.9 µM) in [6]; 20 µg/mL (≈ 49.2 µM) in [7]; 20 µg/mL (≈ 49.2 µM) in experiment [8]; 25 µg/mL (≈ 61.5 µM) in experiment [9]. Further, the minimal inhibitory concentration (MIC) came out at 10 µg/mL (≈ 24.6 µM) in experiment [11] and 15 µg/mL (≈ 36.9 µM) in [13]. Moreover, in [2], the zone of inhibition at 15 µg/mL worked out at 14 mm. For the same compound, the zone of inhibition at 10 µg/mL in experiment [4] amounted to 19 mm; in experiment [5], 21 mm; in experiment [10] it was 19 mm; in experiment [12], 18 mm; in experiment [14], 19 mm; in experiment [15], 23 mm. The zone of inhibition at 10 µg/mL in [16] was 21 mm.
With `CC(=O)c1ccc2c(c1)N(C(=O)CN1C(=O)c3ccccc3C1=O)c1ccccc1S2`, the result in [17] was inactive. The zone of inhibition at 15 µg/mL in experiment [2] was 16 mm. Also, the MIC was 10 µg/mL (≈ 23.3 µM) in experiment [3]; 15 µg/mL (≈ 35 µM) in experiment [6]; 10 µg/mL (≈ 23.3 µM) in [7]; 10 µg/mL (≈ 23.3 µM) in experiment [8]; 15 µg/mL (≈ 35 µM) in experiment [9]; 10 µg/mL (≈ 23.3 µM) in experiment [11]. Moreover, inhibition of growth in [13] (MIC) required 10 µg/mL (≈ 23.3 µM). Also, the zone of inhibition at 10 µg/mL came out at 21 mm in experiment [5]; 19 mm in experiment [10]; 19 mm in [12]; 14 mm in experiment [14]; 22 mm in experiment [15]; 25 mm in experiment [16].
For the compound `O=C1c2ccccc2C(=O)N1CC(=O)N1c2ccccc2Sc2ccccc21`, the result in experiment [17] was inactive. Moreover, in [2], the zone of inhibition at 15 µg/mL is 17 mm. The minimum inhibitory concentration (MIC) in experiment [3] turned out to be 10 µg/mL (≈ 25.9 µM); in [6], 15 µg/mL (≈ 38.8 µM); in experiment [7], 10 µg/mL (≈ 25.9 µM); in [8], 10 µg/mL (≈ 25.9 µM); in experiment [9], 15 µg/mL (≈ 38.8 µM); in experiment [11] it was 10 µg/mL (≈ 25.9 µM). The lowest concentration to inhibit growth in [13] (MIC) was 10 µg/mL (≈ 25.9 µM). The zone of inhibition at 10 µg/mL in experiment [5] stood at 22 mm; in experiment [10] it was 20 mm; in [12], 20 mm; in experiment [14] it was 17 mm; in experiment [15] it was 22 mm; in [16] it was 23 mm.
For `O=C1C=CC(=O)N1CC(=O)N1c2ccccc2Sc2ccc(Cl)cc21`, the MIC in experiment [1] was found to be 15 µg/mL (≈ 40.5 µM); in [3] it was 20 µg/mL (≈ 53.9 µM); in [6], 20 µg/mL (≈ 53.9 µM); in experiment [7], 10 µg/mL (≈ 27 µM); in [8], 20 µg/mL (≈ 53.9 µM); in [11], 20 µg/mL (≈ 53.9 µM). Besides, the MIC in experiment [13] was 15 µg/mL (≈ 40.5 µM). Besides, the zone of inhibition at 10 µg/mL in [4] amounted to 17 mm; in [5], 20 mm; in experiment [10], 16 mm; in [12], 18 mm; in [14], 17 mm; in experiment [15], 15 mm. For the same compound, in experiment [16], the zone of inhibition at 10 µg/mL was determined as 18 mm. Also, the outcome in [18] was inactive.
For the compound `O=C1CCC(=O)N1CC(=O)N1c2ccccc2Sc2ccccc21`, the outcome in experiment [17] and in experiment [19] was inactive. Moreover, the zone of inhibition at 15 µg/mL in experiment [2] stood at 18 mm. Moreover, the minimum inhibitory concentration (MIC) worked out at 20 µg/mL (≈ 59.1 µM) in experiment [3]; 20 µg/mL (≈ 59.1 µM) in experiment [6]; 10 µg/mL (≈ 29.6 µM) in experiment [7]; 15 µg/mL (≈ 44.3 µM) in experiment [8]; 15 µg/mL (≈ 44.3 µM) in experiment [9]; 15 µg/mL (≈ 44.3 µM) in experiment [11]. Moreover, the zone of inhibition at 10 µg/mL turned out to be 24 mm in experiment [5]; 19 mm in experiment [10]; 17 mm in experiment [14]; 24 mm in experiment [15]; 19 mm in experiment [16].
`O=C1C=CC(=O)N1CC(=O)N1c2ccccc2Sc2ccccc21`: the MIC was 15 µg/mL (≈ 44.6 µM) in experiment [1]; 20 µg/mL (≈ 59.5 µM) in experiment [3]; 20 µg/mL (≈ 59.5 µM) in experiment [6]; 10 µg/mL (≈ 29.7 µM) in [7]; 20 µg/mL (≈ 59.5 µM) in experiment [8]; 15 µg/mL (≈ 44.6 µM) in [9]. The results for the MIC in experiment [11] and in experiment [13] were 20 µg/mL (≈ 59.5 µM) and 15 µg/mL (≈ 44.6 µM), respectively. Also, the zone of inhibition at 15 µg/mL in experiment [2] was 16 mm. Further, the zone of inhibition at 10 µg/mL in experiment [4] amounted to 17 mm; in [5], 20 mm; in experiment [10], 15 mm; in experiment [12], 15 mm; in [14], 17 mm; in experiment [15], 18 mm. Besides, the zone of inhibition at 10 µg/mL in experiment [16] amounted to 17 mm.
